Assay results reported in ChEMBL document CHEMBL1137655, “Isoxyl activation is required for bacteriostatic activity against Mycobacterium tuberculosis” (2007).
Values after ≈ are worked out from the molar mass of the structure shown.

Assays:
[1] = system: Mycobacterium tuberculosis; test: Antimycobacterial activity against Mycobacterium tuberculosis H37Rv ATCC 25618 overexpressing ethR gene by colorimetric resazurin microtiter assay; type: functional
Outline: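 Resazurin colorimetric microtiter MIC in 7H9-ADC broth at 37°C, for H37Rv carrying ethR on pVV vector; ISO tested up to 40 μg/ml, the solubility limit.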

[2] = system: Mycobacterium tuberculosis; test: Antimycobacterial activity against Mycobacterium tuberculosis MT1K ISO-R22 mutant expressing VV16 plasmid by colorimetric resazurin microtiter assay; type: functional
Outline: (§1)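 Resazurin colorimetric microtiter MIC in 7H9-ADC broth with 2% DMSO at 37°C; strains carry empty pVV16 or pVVethA complementation vector; ISO tested up to 40 μg/ml, highest soluble level.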

[3] = system: Mycobacterium tuberculosis; test: Antimycobacterial activity against Mycobacterium tuberculosis MT1K ISO-R22 mutant overexpressing ethA gene by colorimetric resazurin microtiter assay; type: functional; outline: as §1
[4] = system: Mycobacterium tuberculosis; test: Antimycobacterial activity against Mycobacterium tuberculosis MT1K ISO-R33 mutant expressing VV16 plasmid by colorimetric resazurin microtiter assay; type: functional; outline: as §1
[5] = system: Mycobacterium tuberculosis; test: Antimycobacterial activity against Mycobacterium tuberculosis MT1K ISO-R33 mutant overexpressing ethA gene by colorimetric resazurin microtiter assay; type: functional; outline: as §1
[6] = system: Mycobacterium tuberculosis; test: Ratio of MIC for wild-type Mycobacterium tuberculosis H37Rv expressing VV16 plasmid to MIC for Mycobacterium tuberculosis H37Rv overexpressing ethA gene; type: functional
Outline: (§2)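 Ratio of resazurin microtiter MICs in 7H9-ADC broth for H37Rv carrying pVVethR or pVVethA versus empty pVV16; ethA strain run at 32°C, ethR at 37°C.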

[7] = system: Mycobacterium tuberculosis; test: Ratio of MIC for Mycobacterium tuberculosis H37Rv overexpressing ethR gene to MIC for wild-type Mycobacterium tuberculosis H37Rv expressing VV16 plasmid; type: functional; outline: as §2
[8] = system: Mycobacterium tuberculosis; test: microbe, parasite or virus in culture; conditions: H37Rv ATCC 25618

CC(C)CCOc1ccc(NC(=S)Nc2ccc(OCCC(C)C)cc2)cc1 [TIOCARLIDE]
MIC [1]: > 40 µg/mL
MIC [2]: >40 µg/mL
MIC [3]: 5 µg/mL (≈ 12.5 µM)
MIC [4]: >40 µg/mL
MIC [5]: 5 µg/mL (≈ 12.5 µM)
fold change (FC) [6]: 2
fold change (FC) [7]: 8
MIC [8]: 2.5 µg/mL (≈ 6.24 µM)
